From ChEMBL document CHEMBL4014306, “Pyrazolopyrimidines as Potent Stimulators for Transient Receptor Potential Canonical 3/6/7 Channels” (J Med Chem, 2017)
Active and inactive are the calls of the source. No cut-off for these calls is given here.

Assays:
Assay type in all cases: cell-based
[1] = target: T1, Short transient receptor potential channel 6 (Mus musculus) (UniProt Q61143); assay: (§1) Agonist activity at mouse TRPC6 expressed in HEK293 cells co-expressing Gq11-PLCbeta fused M5 receptor assessed as induction of membrane potential depolarization measured for 2.5 mins by FLIPR assay
T1 sequence (whole entry): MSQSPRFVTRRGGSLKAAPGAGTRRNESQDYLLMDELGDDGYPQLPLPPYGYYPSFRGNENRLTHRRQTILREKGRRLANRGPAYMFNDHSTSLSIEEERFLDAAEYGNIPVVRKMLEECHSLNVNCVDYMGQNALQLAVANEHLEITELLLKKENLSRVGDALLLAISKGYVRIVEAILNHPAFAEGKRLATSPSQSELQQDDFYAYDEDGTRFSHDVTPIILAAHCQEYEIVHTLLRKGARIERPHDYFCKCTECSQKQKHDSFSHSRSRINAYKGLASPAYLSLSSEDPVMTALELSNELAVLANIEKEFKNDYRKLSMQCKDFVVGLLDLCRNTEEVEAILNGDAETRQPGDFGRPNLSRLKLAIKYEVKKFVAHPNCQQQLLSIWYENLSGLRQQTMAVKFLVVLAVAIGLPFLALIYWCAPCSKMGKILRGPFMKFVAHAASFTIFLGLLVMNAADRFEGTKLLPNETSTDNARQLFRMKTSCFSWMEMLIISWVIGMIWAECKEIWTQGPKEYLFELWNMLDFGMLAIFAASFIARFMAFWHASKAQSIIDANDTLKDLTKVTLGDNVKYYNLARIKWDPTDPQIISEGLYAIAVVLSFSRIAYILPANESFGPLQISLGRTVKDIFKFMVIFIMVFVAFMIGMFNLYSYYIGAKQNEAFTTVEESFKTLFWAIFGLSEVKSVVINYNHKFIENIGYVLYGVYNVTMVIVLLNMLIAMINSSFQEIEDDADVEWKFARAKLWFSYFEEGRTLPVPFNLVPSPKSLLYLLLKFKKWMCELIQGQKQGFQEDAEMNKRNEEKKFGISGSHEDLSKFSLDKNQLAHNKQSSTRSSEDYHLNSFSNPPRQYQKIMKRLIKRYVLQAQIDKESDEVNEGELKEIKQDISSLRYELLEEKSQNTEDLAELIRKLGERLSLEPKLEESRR
Summary of the method: (§2)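 Mouse TRPC6/M5 stable HEK293 cells loaded with FLIPR membrane potential dye in extracellular solution containing 2 mM CaCl2, pH 7.4. Varying compound concentrations are applied, with 1 μM carbachol as reference, and read on a microplate reader at 32 °C. The increase in fluorescence (ΔF/F0) indicates depolarization. The concentration–response curve gives EC50, n = 6.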

[2] = target: T2, Short transient receptor potential channel 6 (Mus musculus, UniProt Q61143); assay: as §1; summary of the method: as §2
T2 sequence (Q61143 whole entry): T1 sequence (whole entry)

[3] = target: T3, Short transient receptor potential channel 7 (Homo sapiens) (UniProt Q9HCX4); assay: Agonist activity at human TRPC7 expressed in HEK293 cells assessed as increase in membrane depolarization measured for 2.5 mins in presence of 2 mM Ca2+ by FLIPR membrane potential dye-based fluorescence assay
T3 sequence (whole entry): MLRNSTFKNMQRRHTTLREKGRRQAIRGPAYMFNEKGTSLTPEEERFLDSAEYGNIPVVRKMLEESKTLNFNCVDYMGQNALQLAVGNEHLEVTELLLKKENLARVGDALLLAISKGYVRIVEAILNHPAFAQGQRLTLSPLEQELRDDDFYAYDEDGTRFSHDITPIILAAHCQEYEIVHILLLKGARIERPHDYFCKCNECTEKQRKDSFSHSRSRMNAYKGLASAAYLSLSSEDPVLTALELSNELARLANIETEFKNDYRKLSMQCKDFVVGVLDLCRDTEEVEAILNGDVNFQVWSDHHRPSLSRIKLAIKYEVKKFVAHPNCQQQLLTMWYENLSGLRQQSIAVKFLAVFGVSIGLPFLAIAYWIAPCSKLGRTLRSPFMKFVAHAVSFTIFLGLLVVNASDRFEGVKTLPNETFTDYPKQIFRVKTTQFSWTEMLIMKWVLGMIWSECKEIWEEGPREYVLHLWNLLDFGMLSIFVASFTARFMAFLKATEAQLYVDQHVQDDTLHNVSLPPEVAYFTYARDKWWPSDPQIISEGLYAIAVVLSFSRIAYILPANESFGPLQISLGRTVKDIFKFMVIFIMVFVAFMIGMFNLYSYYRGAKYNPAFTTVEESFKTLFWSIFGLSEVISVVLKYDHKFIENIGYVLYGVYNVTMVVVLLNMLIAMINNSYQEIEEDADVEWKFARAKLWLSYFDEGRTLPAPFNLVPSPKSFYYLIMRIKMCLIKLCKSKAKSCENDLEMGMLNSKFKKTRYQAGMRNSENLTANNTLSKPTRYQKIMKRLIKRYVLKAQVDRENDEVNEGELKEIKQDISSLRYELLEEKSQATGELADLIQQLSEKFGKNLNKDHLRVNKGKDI

In the case of CCOC(=O)N1CCC(c2cc(O)n3nc(C)c(-c4ccc(F)cc4)c3n2)CC1, the Activity [1] is reported as “Dose-dependent effect”, the EC50 [2] is reported as 1.4 µM and the Activity [3] is reported as “Active”.
